Test results reported in ChEMBL document CHEMBL3046042, “3-(4-Methylfuran-3-yl)propan-1-ol: a white-spotted Stinkbug ( Eysarcoris ventralis ) repellent produced by an endophyte isolated from green foxtail” (2010).

Experiments:
Assay type in all cases: functional
[1] = tested on: Eysarcoris; test: Repellent activity against Eysarcoris ventralis assessed as reduction in number of bugs at 0.1 umol measured after 30 min
How it was run: (§1)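 Two-choice bottle assay. Sample dissolved in acetone, 50 μL applied to filter paper strip (5 × 40 mm); control strip got acetone only. Strips dried, each placed in a glass bottle joined to the apparatus. Twenty E. ventralis adults released, held at 10 °C under light; bugs per bottle counted after 30 min. Repellency calculated by formula; four repeats, average ± standard error.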

[2] = tested on: Eysarcoris; test: Repellent activity against Eysarcoris ventralis assessed as reduction in number of bugs at 1 umol measured after 30 min; how it was run: as §1
[3] = tested on: Eysarcoris; test: Repellent activity against Eysarcoris ventralis assessed as reduction in number of bugs at 0.01 umol measured after 30 min; how it was run: as §1
[4] = tested on: Eysarcoris; test: Repellent activity against Eysarcoris ventralis assessed as reduction in number of bugs at 0.003 umol measured after 30 min; how it was run: as §1

`Cc1cocc1CCCOC(=O)c1ccccc1` was tested, and the Repellency [1] was 5.3% and the Repellency [2] was 40.7%.

Work on `CCCC(=O)OCCCc1cocc1C` yielded a Repellency [3] of -19.4%, a Repellency [4] of 19.5% and a Repellency [1] of 51.8%. It also gave a Repellency [2] of 96.4%.

`CC(=O)OCCCc1cocc1C` was tested, and the Repellency [3] was 7.3%, the Repellency [4] was 10.7% and the Repellency [1] was 90.2%.

With `CCC(=O)OCCCc1cocc1C` the Repellency [3] was 20.5%, the Repellency [1] was 58% and the Repellency [2] was 89.3%.

`Cc1cocc1CCCO` showed a Repellency [1] of 5.7% and a Repellency [2] of 89.3%.

`c1ccc2ccccc2c1` [NAPHTHALENE] showed a Repellency [3] of 40.7%, a Repellency [1] of 44.6% and a Repellency [2] of 80.4%.
